# In the library only some 3.7% were active in any assay of this set; here they are far more common.
# hERG rescue: shields human hERG channel from block by proarrhythmic agents; CHO-hERG, FluxOR thallium flux, dofetilide IC70 present; activation (rescue from dofetilide block), less the hit threshold, % at 10 µM; actives 0.51% (n = 310,000); AID 1511;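 active means activation above the mean of controls blocked by dofetilide plus 5 SD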;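 further: thallium influx through hERG after potassium depolarization seen as dye fluorescence rise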
# KCNQ1 inh: inhibitors of human KCNQ1 potassium channel | P51787 | CHO-K1 KCNQ1, FluxOR thallium flux fluorescence; active compounds read high | B-score at 10 µM | actives 1.3% (n = 310,000) | AID 2642;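 active means compounds whose thallium flux B-score, printed positive for inhibition, exceeds three library SD while starting fluorescence stays within three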;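 further: channel opened by potassium depolarization with thallium stimulus after 20 min compound exposure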
# KCNQ1 act: potentiators or activators of human KCNQ1 potassium channel; B-score at 10 µM; CHO-K1 KCNQ1, thallium flux FluxOR fluorescence; active compounds read high; AID 2648; P51787; actives 0.35% (n = 310,000);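 active means fluorescence ratio B-score, a plate-corrected score, at least three library SD, with initial intensity B-score within 5 SD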
#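 System: Stable KCNQ1 CHO-K1 line | Incubation: 90 min dye loading and 20 min compound exposure, both at room temperature | Measure: Ratio B score | Medium: Assay buffer for compound exposure, DMSO matched across wells | Compound dosing: Single-concentration screen | Probe or stimulus: K+/Tl+ depolarizing stimulus | Measured by: Kinetic FluxOR fluorescence, 10 s baseline plus 110 s post-stimulus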
# Kir21 inh: Kir2.1 (mouse) channel inhibition. P35561. B-score at 10 µM. actives 0.85% (n = 310,000). HEK293-Kir2.1, FluxOR thallium flux fluorescence; active compounds read low;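 active means fluorescence ratio B-score at or below minus 3 SD of library scores, with starting-brightness B-score within 2 SD, cut at about -4.2 in these data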;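 further: channel flux triggered by added potassium and thallium sulfate stimulus; B-score of peak minus minimum fluorescence over baseline after thallium stimulus; more negative B-score means stronger Kir2.1 block with less thallium influx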
# Target sequence (P35561 whole entry, looked up): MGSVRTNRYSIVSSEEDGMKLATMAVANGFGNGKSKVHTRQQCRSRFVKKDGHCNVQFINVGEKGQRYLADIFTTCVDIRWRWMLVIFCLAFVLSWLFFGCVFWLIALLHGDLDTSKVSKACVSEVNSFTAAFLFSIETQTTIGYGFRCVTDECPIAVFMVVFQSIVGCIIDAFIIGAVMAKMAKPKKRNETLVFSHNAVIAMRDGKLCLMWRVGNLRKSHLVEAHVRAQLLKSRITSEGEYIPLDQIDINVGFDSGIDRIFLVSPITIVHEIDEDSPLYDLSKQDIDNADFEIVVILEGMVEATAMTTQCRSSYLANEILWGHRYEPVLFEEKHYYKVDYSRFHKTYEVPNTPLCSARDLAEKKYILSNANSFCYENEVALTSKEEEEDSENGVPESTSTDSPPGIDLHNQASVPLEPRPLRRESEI
# KCNK3 inh: human KCNK3 channel inhibition, primary screen | B-score at 10 µM | AID 602410 | O14649 | actives 0.84% (n = 340,000) | CHO-KCNK3 thallium flux, FluxOR fluorescence; active compounds read low;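 active means B-score under library mean minus 4 SD, starting fluorescence ratio at most library mean plus 5 SD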;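 further: more negative B-score means stronger inhibition of thallium flux through KCNK3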
# KCNK9 inh: inhibitors of human KCNK9 two-pore domain potassium channel | HEK293 KCNK9, FluxOR thallium flux fluorescence; active compounds read low | B-score at 10 µM | actives 1.2% (n = 310,000);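 active means ratio B-score over 3 SD below the library mean, with starting fluorescence within 5 SD of its mean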;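 further: negative B-score means less thallium flux so channel inhibition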
# Starred values were filed as active, the others as inactive; i = inactive; / = not tested or not shown.
SMILES,hERG rescue,KCNQ1 inh,KCNQ1 act,Kir21 inh,KCNK3 inh,KCNK9 inh
O=C1NN(c2ccc(Cl)c(Cl)c2)C(=O)/C1=C/c1cccc(OC(=O)c2cccs2)c1,-16.1,i,12*,-4.38*,/,i
O=C(NCC1CCCO1)c1ccccc1-c1nc(-c2ccc(Cl)cc2)no1 (configuration not stated),-14.7,6*,i,0.02,i,i
CCOC(=O)CS(=O)(=O)c1nc(-c2ccccc2)cc(C(F)(F)F)n1,-15.4,i,i,-7.09*,i,i
O=C1C2CCCN2C(=O)N1CCCN1CCN(c2cccc(Br)c2)CC1 (configuration not stated),-3.8,i,i,-1.43,i,i
COC(=O)c1sc(S(=O)(=O)NCc2ccccc2)c(C(=O)OC)c1C,-15.1,i,i,-5.18*,i,i
Cn1c(=O)[nH]c(=O)c2c1nc(N1CCN(c3cccc(Cl)c3)CC1)n2CCCc1ccccc1,-8.8,i,i,-1.44,/,i
CCCCc1c(C)[nH]c(C(=O)OCC)c1C,5.3*,i,i,0.01,i,i
Cc1nc(NC(=O)c2ccccc2)sc1C1(C)CC(c2ccc(OC(F)(F)F)cc2)=NO1 (configuration not stated),-8.3,i,i,0.05,/,i
COC(=O)c1ccc(C23CC4(C2)[C@H](CN(C)[C@@H]4c2ccccc2)C3c2ccccc2)cc1 (some centres not stated),-7.4,i,i,-0.34,i,-6.61*
O=C(N/N=C\c1ccc(Sc2ccccn2)o1)c1cccc(F)c1,2.9,i,i,-0.56,i,i
Cc1sc(NC(=O)c2cc(-c3ccc(Cl)cc3)nc3ccccc23)c(C(N)=O)c1C,-11.6,i,i,0.51,i,i
O=C(CN1CCN(Cc2ccccc2)CC1)Nc1cccc(Br)c1,-2.7,i,i,-4.64*,i,i
COC(=O)c1ccccc1NC(=O)CSc1nc(NC(=O)c2ccccc2)c2c(C)c(C)oc2n1,-3.5,i,i,0.19,-10.4*,i
CCn1ccnc1CN1CCc2c([nH]c3ccccc23)C1C(C)(C)C (configuration not stated),-14.6,i,i,-7.65*,i,i
CN(C)CC1CCCCC1OC(=O)c1ccc(Cl)cc1 (configuration not stated),-9.9,i,i,0.54,i,i
O=C(COC(=O)C1(c2cccc(F)c2)CCCC1)NCc1ccc2c(c1)OCO2,-9.3,i,i,-4.21*,i,i
CN(C)c1ccc(CNCCC(Cc2ccccc2)c2ccco2)cc1 (configuration not stated),-19.6,i,i,-4.66*,i,i
COC(=O)Nc1nn(-c2ccc(OC)cc2)c(=O)c(C#N)c1C,5.5*,i,i,-0.02,i,i
CCOC(=O)/C(=C\c1cccnc1)C(=O)c1cc(C(C)=O)c(Nc2ccccc2)s1,-8.6,i,36*,-3.74,i,i
O=C(NC(=S)Nc1ccccc1)c1cc(-c2ccccc2)nc2ccccc12,4.3,i,33*,1.01,i,i
COc1ccc(NC(=O)C(=O)NNC(=O)c2cccs2)cc1,6.9*,i,i,-1.63,i,i
CCOC(=O)C1=C(C)NC(=O)NC1/C=C/c1ccccc1OC (configuration not stated),2.7,i,i,0.83,i,i
CC1=C(C(=O)Nc2cccc(C(=O)N3CCN(c4cccc(C(F)(F)F)c4)CC3)c2)SCCO1,-10.3,i,i,1.21,i,i
CCOC(=O)CC1=C(C(=O)OCC)C(c2cccnc2)C(C#N)=C(N)O1 (configuration not stated),-11.7,i,i,0.04,i,i
COCCN(C(=O)CCC(=O)Nc1ccccn1)C(C(=O)NC(C)C)c1ccc(C)cc1 (configuration not stated),-4.2,i,i,0.43,i,i
SMILES,hERG rescue,KCNQ1 inh,KCNQ1 act,Kir21 inh,KCNK3 inh,KCNK9 inh
CSCCNC(C)=O,5.5*,i,i,0.3,/,i
CC(/C=N/n1c(-c2ccc(Cl)cc2)n[nH]c1=S)=C\c1ccco1,2.5,i,9*,0.8,i,i
Cc1cccc(NC(=S)N(CCCN2CCCC2)Cc2cccn2Cc2ccc(Cl)cc2)c1,-23.1,i,i,-5.32*,i,i
COc1cc(NC(=O)COC(=O)CCOc2ccc(C)cc2)cc(OC)c1,-11.6,i,i,-0.06,i,i
CCCC[C@@H]1CNCCN1CCc1cccc2ccccc12,-9.2,i,i,-2.18,i,i
CC1CCCN(CCCOc2ccc(Br)cc2Cl)C1 (configuration not stated),-18.7,i,i,-0.79,i,i
O=C(CCc1ccccn1)N1CCCC(CNS(=O)(=O)c2cccs2)C1 (configuration not stated),-4.2,i,i,-0.08,i,i
CCCCCN(C(=O)CCC(=O)OCC(=O)c1c(C)cc(C)cc1C)c1c(N)n(CCCC)c(=O)[nH]c1=O,-13.9,i,i,1.79,i,i
Cc1cccc(OC(C)C(=O)N2CCCc3ccccc32)c1 (configuration not stated),-4.9,i,i,-5.2*,i,i
O=C(NC(=S)Nc1ccccc1)c1ccc(Br)o1,3.5,i,13*,-0.88,i,i
O=S(=O)(c1ccccc1)c1cnc(-c2ccccc2)nc1N1CCCC1,-15.5,i,i,0.3,i,i
CCC(=O)OCCNc1cc(Sc2nccn2C)c2nonc2c1[N+](=O)[O-],-38.2,7*,i,-2,i,i
O=C(NC1CCN(S(=O)(=O)c2ccc(Cl)c(F)c2)CC1)c1cccnc1,-7.5,i,i,1.09,i,i
CCCN(CCC)c1nc(N(CCC)CCC)[nH]c(=O)n1,-7.0,i,i,1.08,i,i
CCOC(=O)C1=C(C)N=C2SC(C(=O)OC)=CC(=O)N2C1c1ccc(OC)cc1 (configuration not stated),-22.8,i,i,-5.72*,i,i
c1cc2ccc3ccc(CN4CCOCC4)c4ccc(c1)c2c34,-7.8,i,i,0.31,i,i
O=[N+]([O-])c1ccc2nc(-c3ccc(Cl)cc3)n(OCc3ccccc3)c2c1,-3.8,6*,i,0.19,i,i
COc1ccc(NC2CCCN(C(=O)CCc3cn[nH]c3)C2)cc1 (configuration not stated),-6.7,i,i,-0.18,i,i
CCc1noc(C)c1C(=O)OCC(=O)c1ccc(NC(C)=O)cc1F,/,/,/,/,i,/
O=C(NC(=S)N1CCCCC1)C12CC3CC(CC(C3)C1)C2,-13.2,i,i,-2.68,i,i
O=C1CCSc2ccc(Cl)cc2N1Cc1ccc(Cl)cc1,-10.9,i,i,-2.22,i,-7.61*
CCOc1ccc(N(C)S(=O)(=O)c2ccc(C)c(C(=O)Nc3nnc(C4CC4)s3)c2)cc1,/,/,/,/,i,/
CCOc1ccc(Br)cc1C(=S)N1CCCC1,0.9,i,i,-1.99,i,i
CCc1cc(=O)[nH]c(SCc2cccnc2)n1,-9.7,i,i,0.5,i,i

# Bioassay records (PubChem)
